Source: ChEMBL document CHEMBL4602710 (ACS Med Chem Lett, 2020)
Values after ≈ are worked out from the molar mass of the structure shown. Active and inactive are the calls of the source. No cut-off for these calls is given here.

Tests used:
[1] = target: T1, Tyrosine-protein kinase SYK (Homo sapiens, UniProt P43405); experiment: Inhibition of SYK in human whole blood assessed as reduction in anti-FCepsilonR1 mAb-induced basophil activation by measuring decrease in CD63 surface expression incubated for 60 mins followed by anti-FCepsilonR1 mAb stimulation for 20 mins by flow cytometry analysis; assay type: tissue-based
[2] = Clearance in human liver microsomes; assay type: ADME, Microsome
[3] = Solubility of compound at pH 7.4; assay type: physicochemical; conditions: buffer
[4] = target: T1, Tyrosine-protein kinase SYK; experiment: Inhibition of SYK in human Ramos cells assessed as reduction in antihuman IgM F(ab)2-induced phosphorylation of BLNK at Y96 residue preincubated for 1 hr followed by antihuman IgM F(ab)2 stimulation for 5 mins by MSD high bind plate assay; assay type: cell-based
[5] = Solubility of compound at pH 2; assay type: physicochemical; conditions: buffer
[6] = target: T1, Tyrosine-protein kinase SYK; experiment: Inhibition of SYK (unknown origin) using XL665-labeled peptide as substrate in presence of ATP measured after 30 mins by TR-FRET assay
[7] = Oral bioavailability in rat at 5 mg/kg; assay type: ADME, organism-based; conditions: in vivo
[8] = Toxicity in human assessed as clinical abnormalities at 15 to 50 mg administered as multiple doses; conditions: in vivo
Procedure, shortened: (§1)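 Healthy human volunteers received single doses of 2–50 mg or multiple doses of 15–50 mg; adverse events and laboratory abnormalities recorded.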

[9] = AUC in human at 45 mg, po administered as single dose; assay type: ADME, organism-based; conditions: in vivo
Procedure, shortened: (§2)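 Healthy human volunteers given a single oral 45 mg dose, either without pretreatment or after pretreatment with 20 mg omeprazole; plasma AUC compared.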

[10] = Clearance in monkey at 1 mg/kg, iv or 5 mg/kg, po; assay type: ADME, organism-based, Macaca mulatta; conditions: rhesus monkey, in vivo
[11] = Oral bioavailability in dog at 5 mg/kg; assay type: ADME, organism-based, Canis lupus familiaris; conditions: in vivo
[12] = Apparent clearance in human hepatocytes; assay type: ADME, cell-based, Hepatocyte
[13] = tested on: Mus musculus; experiment: Protective activity in NZBWF1/J mouse SLE model assessed as reduction in proteinuria at 0.25%, po administered daily for 12 weeks measured weekly from week 28-40; assay type: functional, organism-based
Procedure, shortened: (§3)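 Spontaneous lupus model in NZB/W F1 mice, treated for 12 weeks. Proteinuria score followed from weeks 28–40; survival assessed at week 40.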

[14] = Apparent clearance in rat hepatocytes; assay type: ADME, cell-based, Hepatocyte
[15] = Toxicity in human assessed as adverse events at 2 to 50 mg administered as single dose; conditions: in vivo; procedure, shortened: as §1
[16] = Distribution coefficient, logD of compound; assay type: physicochemical; conditions: octanol/water
[17] = Volume of distribution at steady state in dog at 1 mg/kg, iv or 5 mg/kg, po; assay type: ADME, organism-based, Canis lupus familiaris; conditions: in vivo, read-out: Vdss
[18] = AUC in dog pretreated with pentagastrin; assay type: ADME, Canis lupus familiaris; conditions: in vivo
[19] = tested on: Hepatocyte; experiment: Apparent clearance in monkey hepatocytes; assay type: ADME, cell-based, Macaca mulatta; conditions: rhesus monkey
[20] = Fraction unbound in human plasma; assay type: ADME, cell-free
[21] = target: Tyrosine-protein kinase JAK2 (Homo sapiens, UniProt O60674); experiment: Inhibition of wild-type human partial length JAK2 JH1 catalytic domain (A829 to G1132 residues) expressed in mammalian expression system by Kinomescan method
[22] = AUC in human at 45 mg, po administered as single dose pretreated with omeprazole; assay type: ADME, organism-based; conditions: in vivo; procedure, shortened: as §2
[23] = Toxicity in human assessed as adverse events at 15 to 50 mg administered as multiple doses; conditions: in vivo; procedure, shortened: as §1
[24] = Fraction unbound in monkey plasma; assay type: ADME, cell-free, Macaca mulatta; conditions: rhesus monkey
[25] = Half life in rat at 1 mg/kg, iv or 5 mg/kg, po; assay type: ADME, organism-based; conditions: in vivo
[26] = Half life at steady state in human at 2 to 50 mg administered once daily; assay type: ADME; conditions: in vivo, read-out: t1/2ss
[27] = Oral bioavailability in monkey at 5 mg/kg; assay type: ADME, organism-based, Macaca mulatta; conditions: rhesus monkey, in vivo
[28] = Volume of distribution at steady state in rat at 1 mg/kg, iv or 5 mg/kg, po; assay type: ADME, organism-based; conditions: in vivo, read-out: Vdss
[29] = AUC in dog pretreated with famotidine; assay type: ADME, Canis lupus familiaris; conditions: in vivo
[30] = Toxicity in human assessed as clinical abnormalities at 2 to 50 mg administered as single dose; conditions: in vivo; procedure, shortened: as §1
[31] = tested on: Hepatocyte; experiment: Apparent clearance in dog hepatocytes; assay type: ADME, cell-based, Canis lupus familiaris
[32] = tested on: Mus musculus; experiment: Protective activity in NZBWF1/J mouse SLE model assessed as increase in animal survival rate at 0.25%, po administered daily for 12 weeks measured at week 40; assay type: functional, organism-based; procedure, shortened: as §3
[33] = Half life in monkey at 1 mg/kg, iv or 5 mg/kg, po; assay type: ADME, organism-based, Macaca mulatta; conditions: rhesus monkey, in vivo
[34] = Half life in dog at 1 mg/kg, iv or 5 mg/kg, po; assay type: ADME, organism-based, Canis lupus familiaris; conditions: in vivo
[35] = Clearance in dog at 1 mg/kg, iv or 5 mg/kg, po; assay type: ADME, organism-based, Canis lupus familiaris; conditions: in vivo
[36] = Clearance in rat at 1 mg/kg, iv or 5 mg/kg, po; assay type: ADME, organism-based; conditions: in vivo
[37] = Fraction unbound in rat plasma; assay type: ADME, cell-free
[38] = Fraction unbound in dog plasma; assay type: ADME, cell-free, Canis lupus familiaris
[39] = Volume of distribution at steady state in monkey at 1 mg/kg, iv or 5 mg/kg, po; assay type: ADME, organism-based, Macaca mulatta; conditions: rhesus monkey, in vivo, read-out: Vdss
[40] = Apparent permeability of compound in human Caco2 cells; assay type: ADME, cell-based; conditions: Caco-2
[41] = Efflux ratio of apparent permeability of compound in human Caco2 cells; assay type: ADME, cell-based; conditions: Caco-2

Tyrosine-protein kinase JAK2, sequence (O60674 whole entry, the tested form may be a part): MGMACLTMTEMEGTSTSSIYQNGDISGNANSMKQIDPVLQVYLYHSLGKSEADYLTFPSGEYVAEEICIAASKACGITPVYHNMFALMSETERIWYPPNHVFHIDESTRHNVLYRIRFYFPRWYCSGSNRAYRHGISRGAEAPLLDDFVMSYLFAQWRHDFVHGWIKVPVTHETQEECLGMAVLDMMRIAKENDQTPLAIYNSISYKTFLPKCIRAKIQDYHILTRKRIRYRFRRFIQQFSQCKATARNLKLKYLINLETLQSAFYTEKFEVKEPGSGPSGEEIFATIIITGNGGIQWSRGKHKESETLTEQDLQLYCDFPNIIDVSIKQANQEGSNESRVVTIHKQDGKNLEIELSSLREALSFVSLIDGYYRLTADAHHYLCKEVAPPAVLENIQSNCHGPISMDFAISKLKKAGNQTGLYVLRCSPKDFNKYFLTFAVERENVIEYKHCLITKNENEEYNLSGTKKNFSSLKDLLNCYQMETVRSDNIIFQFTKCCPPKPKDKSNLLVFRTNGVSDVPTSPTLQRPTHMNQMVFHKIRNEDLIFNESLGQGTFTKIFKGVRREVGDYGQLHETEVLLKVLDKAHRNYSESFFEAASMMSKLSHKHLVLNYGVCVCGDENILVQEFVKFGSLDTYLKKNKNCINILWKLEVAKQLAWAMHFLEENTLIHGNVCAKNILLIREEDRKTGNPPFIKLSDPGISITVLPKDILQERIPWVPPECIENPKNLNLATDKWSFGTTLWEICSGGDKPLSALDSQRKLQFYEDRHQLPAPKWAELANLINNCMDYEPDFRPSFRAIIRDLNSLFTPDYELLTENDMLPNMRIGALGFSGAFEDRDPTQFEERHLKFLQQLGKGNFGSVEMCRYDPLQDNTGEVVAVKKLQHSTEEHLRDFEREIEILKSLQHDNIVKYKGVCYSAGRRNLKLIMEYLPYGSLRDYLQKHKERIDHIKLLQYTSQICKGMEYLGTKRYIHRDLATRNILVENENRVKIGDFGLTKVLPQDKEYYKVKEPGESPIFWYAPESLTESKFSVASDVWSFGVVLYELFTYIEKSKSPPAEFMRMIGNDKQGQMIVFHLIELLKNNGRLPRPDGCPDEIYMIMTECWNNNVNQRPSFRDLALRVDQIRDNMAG

c1cn2cc(-c3cnc4c(c3)NCCO4)nc(Nc3ccc(N4CCN(C5COC5)CC4)cc3)c2n1
EC50 [1]: 89 nM
CLhep predicted [2]: 4.17 mL/min/kg
solubility [3]: > 100 µM
EC50 [4]: 46.8 nM
solubility [5]: > 100 µM
IC50 [6]: 8.4 nM
bioavailability [7]: 38%

Nc1cncc(-c2cn3ccnc3c(Nc3ccc(N4CCN(C5COC5)CC4)cc3)n2)n1 [LANRAPLENIB]
Activity [8]: Non-Toxic
CLhep predicted [2]: < 1.83 mL/min/kg
AUC [9]: 6.19 µM·h
clearance [10]: 9.67 mL/min/kg
bioavailability [11]: 100%
solubility [3]: 99 µM (≈ 43.9 µg/mL)
CLH(app) [12]: 0.05 L/h/kg
Activity [13]: Active
CLH(app) [14]: 1.4 L/h/kg
Activity [15]: Non-Toxic
logD [16]: 1.3
Vd [17]: 1.6 L/kg
AUC [18]: 8.8 µM·h
CLH(app) [19]: 0.28 L/h/kg
fraction unbound [20]: 0.204
IC50 [21]: 120 nM
AUC [22]: 6.46 µM·h
Activity [23]: Non-Toxic
fraction unbound [24]: 0.322
half-life [25]: 222 min
half-life [26]: 1280 to 1480 min
bioavailability [27]: 100%
Vd [28]: 2.5 L/kg
AUC [29]: 10.2 µM·h
Activity [30]: Non-Toxic
CLH(app) [31]: 0.28 L/h/kg
Activity [32]: Active
half-life [33]: 138 min
half-life [34]: 318 min
clearance [35]: 5.5 mL/min/kg
clearance [36]: 29.5 mL/min/kg
solubility [5]: > 100 µM
fraction unbound [37]: 0.118
fraction unbound [38]: 0.385
bioavailability [7]: 60%
Vd [39]: 1.3 L/kg

c1cn2cc(-c3cnc4c(n3)NCCO4)nc(Nc3ccc(N4CCN(C5COC5)CC4)cc3)c2n1
EC50 [1]: 79 nM
CLhep predicted [2]: < 1.83 mL/min/kg
solubility [3]: 99 µM (≈ 48.1 µg/mL)
EC50 [4]: 86 nM
Papp [40]: 11 ×10⁻⁶ cm/s
solubility [5]: > 100 µM
IC50 [6]: 7.8 nM
bioavailability [7]: 21%
efflux ratio [41]: 3

c1cn2cc(-c3cnc4nc[nH]c4c3)nc(Nc3ccc(N4CCN(C5COC5)CC4)cc3)c2n1
EC50 [1]: 309 nM
CLhep predicted [2]: 3 mL/min/kg
solubility [3]: < 1 µM
EC50 [4]: 286 nM
Papp [40]: 2.7 ×10⁻⁶ cm/s
solubility [5]: > 100 µM
IC50 [6]: 13.4 nM
efflux ratio [41]: 5.8

c1cn2cc(-c3ccc4cn[nH]c4c3)nc(Nc3ccc(N4CCN(C5COC5)CC4)cc3)c2n1
EC50 [1]: 385 nM
CLhep predicted [2]: 3 mL/min/kg
solubility [3]: < 1 µM
EC50 [4]: 53 nM
logD [16]: 1.9 to 2.7
Papp [40]: 5.5 ×10⁻⁶ cm/s
solubility [5]: > 100 µM
IC50 [6]: 9.2 nM
bioavailability [7]: 42%
efflux ratio [41]: 2.9

OC1CN(c2ccc(Nc3nc(-c4ccc5cn[nH]c5c4)cn4ccnc34)cc2)C1
EC50 [1]: 723 nM
CLhep predicted [2]: 12.5 mL/min/kg
solubility [3]: 4 µM (≈ 1.59 µg/mL)
EC50 [4]: 57 nM
logD [16]: 1.9 to 2.7
solubility [5]: 78 µM (≈ 31 µg/mL)
IC50 [6]: 11.3 nM

c1cn2cc(-c3ccc4nc[nH]c4c3)nc(Nc3ccc(N4CCN(C5COC5)CC4)cc3)c2n1
EC50 [1]: 90 nM
CLhep predicted [2]: < 1.83 mL/min/kg
solubility [3]: 49 µM (≈ 22.9 µg/mL)
EC50 [4]: 47 nM
Papp [40]: 0.4 ×10⁻⁶ cm/s
solubility [5]: > 100 µM
IC50 [6]: 17.3 nM
efflux ratio [41]: 38

CN(C)C[C@@H]1CN(c2ccc(Nc3nc(-c4ccc5cn[nH]c5c4)cn4ccnc34)cc2)CCO1
EC50 [1]: 231 nM
CLhep predicted [2]: 3.83 mL/min/kg
solubility [3]: 78 µM (≈ 36.5 µg/mL)
EC50 [4]: 109 nM
logD [16]: 1.9 to 2.7
Papp [40]: 0.5 ×10⁻⁶ cm/s
solubility [5]: 90 µM (≈ 42.2 µg/mL)
IC50 [6]: 0.9 nM
bioavailability [7]: 2%
efflux ratio [41]: 29
